Consider ten molecules from ChEMBL document CHEMBL1129491, “Synthesis of non-nucleoside analogs of toyocamycin, sangivamycin, and ++thiosangivamycin: influence of various 7-substituents on antiviral activity” (J Med Chem, 1996).

One test deals with HFF. Put plainly: Cytotoxicity against HFF cells, estimated by visual scoring of cells not affected by virus infection in the plaque reduction assay. The settings on record: Homo sapiens. It counts as functional, cell-based. The method, boiled down: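 Uninfected areas of HFF monolayers in the HCMV plaque-reduction assay examined at 35-fold magnification. Drug-induced cytopathology scored 0–4 on the day plaques were stained and counted.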

Another test relates to Human alphaherpesvirus 1. In words: Antiviral activity against HSV-1 replication was evaluated by ELISA. It counts as functional, organism-based. The essentials: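 HSV-1 strain S-148 ELISA following Prichard and Shipman. Drug concentrations applied to infected cultures; percent inhibition regressed linearly against log concentration and IC50 read from the regression line. Acyclovir as positive control. Most assays averaged over two or more experiments, but HSV-1 ELISAs were run once.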
In general terms: In an ELISA, binding on a coated surface is turned into a signal by an enzyme label.

Test [1] has as its system Human betaherpesvirus 5. In words: Antiviral activity against Human Cytomegalovirus (HCMV) replication in a plaque reduction assay. It counts as functional, organism-based. The essentials: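 Towne strain HCMV (plaque-purified P0) on HFF monolayers in MEM(E) with 10% FBS. Inoculum ca. 100 PFU per 0.2 mL; compounds dissolved in the overlay medium; plaques counted after staining. IC50 from linear regression of percent inhibition against log concentration. Ganciclovir as positive control; two or more experiments averaged.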

The test system of test [2] is KB. In words: Cytotoxic activity tested against exponentially growing KB cells, determined by staining method. It counts as functional, cell-based. The note with it: Homo sapiens. The essentials: (§1)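 KB cells (human oral epidermoid carcinoma) kept in MEM(H) with 10% calf serum and tested while exponentially growing. Toxicity measured by a previously described staining method. IC50 from linear regression of percent inhibition against log drug concentration; two or more experiments averaged.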

The test system of test [3] is L1210. Put plainly: In vitro cytotoxicity against growth rate of L1210 cell at 100 micro M was evaluated. It counts as functional, Mus musculus. The method, boiled down: (§2)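 L1210 murine leukemia cells in Fischer's medium with 10% heat-inactivated horse serum (56 °C, 30 min), exposed to 100 μM compound. Cells counted at 0, 24, 48, 72 and 96 h. Growth rate taken as the slope of semilog cell number versus time, expressed as percent of untreated control.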

The test system of test [4] is Human betaherpesvirus 5. In words: Antiviral activity in Human Cytomegalovirus Viral infection was evaluated by ELISA method. It counts as functional, organism-based. The method, boiled down: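 MRC-5 cells held overnight at 37 °C, then infected with Towne HCMV at moi 0.002 PFU/cell. After 1 h adsorption, up to 10 drug concentrations added in triplicate. Fixed with 95% EtOH after 6.5 days. Blocked, then mouse anti-HCMV monoclonal (1:400, 1 h) and peroxidase anti-mouse (1:1000, 2 h). Read at 450/570 nm, background subtracted; IC50 by log-linear regression.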

For test [5], the system named is L1210. Put plainly: Inhibitory concentration required to decrease the growth rate of L1210 cells to one-half of the control rate. It counts as functional, cell-based. The settings on record: Mus musculus. The essentials:
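L1210 cells in Fischer's medium with 10% heat-inactivated horse serum, counted at 0, 24, 48, 72 and 96 h across selected compound concentrations. Growth rate is the semilog slope as percent of control. IC50 is the concentration that halves the growth rate; '>' values give the highest concentration tested.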

Test [6] deals with L1210. In words: Percent control against growth rate of L1210 cell at 100 micro M was evaluated. It counts as functional, Mus musculus. The method, boiled down: as §2
In test [7] the test system is KB. In words: Cytotoxic activity against exponentially growing KB cells was determined by a staining method. It counts as functional, cell-based. The note with it: Homo sapiens. The method, boiled down:
as §1

Some results are limits rather than exact numbers.

For orientation: IC50 means the midpoint of a concentration-inhibition curve. For `N#Cc1cn(COCc2ccccc2)c2ncnc(N)c12`, the IC50 in the test on HFF, with Human alphaherpesvirus 1, in the test with Human betaherpesvirus 5 [1] and in the test on KB [2] was above 100 µM each time. The same molecule registered a Control in the test on L1210 [3] of 83%.

As for `COCCOCn1cc(C(N)=O)c2c(N)ncnc21`, the IC50 with HFF, in the test with Human alphaherpesvirus 1, in the test with Human betaherpesvirus 5 [1] and in the test on KB [2] was above 100 µM throughout. In addition, the Control with L1210 [3] is listed as 92%.

Take `COCCOCn1cc(C#N)c2c(N)ncnc21`: the IC50 is above 100 µM with HFF, above 100 µM with Human alphaherpesvirus 1, 90 µM with Human betaherpesvirus 5 [1] and above 100 µM with KB [2]. In addition, the Control with L1210 [3] was determined as 88%.

In the case of `NC(=S)c1cn(COCc2ccccc2)c2ncnc(N)c12`, the IC50 in the test with HFF was above 100 µM; in the test on Human alphaherpesvirus 1, 10 µM; in the test with Human betaherpesvirus 5 [4] it was 1.8 µM; in the test with Human betaherpesvirus 5 [1], 2.6 µM; in the test with KB [2], above 100 µM; in the test with L1210 [5], 100 µM. This molecule also had a Control with L1210 [3] of 52%.

As to `COCCOCn1cc(C(N)=S)c2c(N)ncnc21`, the IC50 was above 100 µM with HFF; 85 µM with Human alphaherpesvirus 1; 1.9 µM in the test on Human betaherpesvirus 5 [4]; 1 µM in the test on Human betaherpesvirus 5 [1]; 183 µM in the test on KB [2]. Besides, the Control in the test on L1210 [3] turned out to be 88%.

Regarding `NC(=O)c1cn(COCc2ccccc2)c2ncnc(N)c12`, the IC50 was above 100 µM in the test on HFF; above 100 µM in the test with Human alphaherpesvirus 1; above 100 µM with Human betaherpesvirus 5 [1]; above 100 µM in the test with KB [2]; 70 µM with L1210 [5]. The molecule further displayed a Control with L1210 [3] of 0%.

Regarding `CCOCn1cc(C#N)c2c(N)ncnc21`, the IC50 with HFF, in the test with Human alphaherpesvirus 1, in the test with Human betaherpesvirus 5 [1] and in the test with KB [2] was above 100 µM throughout. The molecule also had a Control with L1210 [3] of 76%.

For `CCOCn1cc(C(N)=O)c2c(N)ncnc21`, the IC50 in the test on HFF, in the test on Human alphaherpesvirus 1, in the test with Human betaherpesvirus 5 [1] and with KB [2] was above 100 µM in each case. In addition, the Control in the test with L1210 [6] amounted to 91%.

As for `CCOCn1cc(C(=N)S)c2c(N)ncnc21`, the IC50 with HFF is 66 µM; with Human alphaherpesvirus 1, 40 µM; in the test on Human betaherpesvirus 5 [4] it was 7 µM; with Human betaherpesvirus 5 [1], 2.7 µM; with KB [2] it was 68 µM. For the same molecule, in the test on L1210 [3], the Control was found to be 111%.

On to `Cc1cccc(Cn2cc(C#N)c3c(N)ncnc32)c1`, for which the IC50 with HFF, in the test with Human alphaherpesvirus 1, in the test with Human betaherpesvirus 5 [1] and in the test on KB [7] was above 100 µM each time.
